Results collected from several papers.
Each line is one published result; the experiments were not run side by side.
CDK16 with cyclin Y: Cyclin-dependent kinase 16, with cyclin Y (CDK16, Homo sapiens, UniProt Q00536)
CDK16: Cyclin-dependent kinase 16 (CDK16, Homo sapiens, UniProt Q00536)

Compound | target | test | setting | measurement | result
CS(=O)(=O)Nc1cccc(-c2csc(NC(=O)CSc3nc4nccnc4c(=O)n3CCc3ccccc3)n2)c1 | CDK16 with cyclin Y | enzyme activity, inhibitor | 10 µM | inhibition | -1%
Cn1c2c(Cl)c(Cl)ccc2c2cn[nH]c(=O)c21 | CDK16 | thermal stability, DSF | 10 µM | ΔTm | 0.8 °C
CNC(=O)Nc1ccc2c(c1)CC[C@@]21OC(=O)N(CC(=O)N(Cc2ccc(F)cc2)[C@@H](C)C(F)(F)F)C1=O | CDK16 | cell-free assay, competition with immobilised ligand | 1 µM | remaining binding | 75%
Cn1c2c(c3ccc(Cl)c(Cl)c31)C(C#N)C1(CCCCC1)NC2=O (racemic) | CDK16 | thermal stability, DSF | 10 µM | ΔTm | 0.6 °C
CO[C@@H](C)c1c(Nc2ccc([C@@H](N(C)C(=O)C3CCS(=O)(=O)CC3)C(F)(F)F)cc2)cnc2cc(Cl)nn12 | CDK16 | cell-free assay, competition with immobilised ligand | 1 µM | remaining binding | 72%
N#CC1c2c([nH]c3c(Cl)c(Cl)ccc23)C(=O)NC12CCCCC2 (racemic) | CDK16 | thermal stability, DSF | 10 µM | ΔTm | 0.9 °C
Nc1ncnc2occ(-c3ccc(NC(=O)Nc4cc(C(F)(F)F)ccc4F)cc3)c12 | CDK16 | cell-free assay, inhibitor | 20 µM | remaining signal | 0.15%
Cc1ccc(C(=O)NCc2ccsc2)cc1C#Cc1cn(C(C)C)c2ncnc(N)c12 | CDK16 with cyclin Y | enzyme activity, inhibitor | 1 µM | activity vs control | 101%
O=C(O)c1cc(-c2ccc(C3CCNCC3)cc2)c2ccc(-c3ccc(C(F)(F)F)cc3)cc2c1 | CDK16 | cell-free assay, competition with immobilised ligand | 1 µM | remaining binding | 100%
Cn1c2c(c3ccc(Cl)c(Cl)c31)C(C#N)C1(CCN(C(=O)OC(C)(C)C)CC1)NC2=O (racemic) | CDK16 | thermal stability, DSF | 10 µM | ΔTm | 0 °C
CCCCNc1ncc2c(-c3ccc(F)cc3)nn(C[C@H]3CC[C@H](N)CC3)c2n1 | CDK16 | target engagement in cells, inhibitor, chemoproteomics | 20 mM | inhibition | 38.5%
CC(C)(C)c1nc2c(s1)c1nc(N)ncc1c1ccc(NS(=O)(=O)c3c(F)cccc3F)c(F)c12 | CDK16 with cyclin Y | enzyme activity, inhibitor, radiometric | 1 µM | remaining activity | 87%
